Test [1] concerns NOD mice. In words: Insulitis score in prediabetic NOD mice after two weeks of treatment. In kind it is in vivo. As to conditions: 0.25 or 2.5 mg/kg intraperitoneal for 2 weeks. In outline:
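Female NOD mice, 6 weeks old, received vehicle (5% DMSO, 2% Tween 80, 20% PEG400, saline) or test compound by intraperitoneal injection for two weeks. Pancreata were fixed in 4% paraformaldehyde, paraffin-embedded and sectioned. Islet infiltration was scored 1–4: none, <50% circumference, >50% circumference, intra-islet. N=4–5 mice per group; mean ±SEM; ANOVA.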

The next test concerns human islets. In words: Polyribosome profiling of human islets treated with proinflammatory cytokines. In kind it is cell-based. The conditions noted are these: 50 nM with IFN-γ + IL-1β. Put shortly: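 Human islets were pretreated 1 h with vehicle or test compound (50 nM), then exposed 18–24 h to 1000 IU/mL IFN-γ + 50 IU/mL IL-1β. Translation was halted with 50 μg/mL cycloheximide for 10 min, and lysates were made in buffer pH 7.5 with 10 mM MgCl2. Lysates were run on a 50–10% sucrose gradient (40,000 rpm, 2 h, 4°C) and fractionated with A254 monitoring. Fraction RNA was quantified by qRT-PCR relative to input.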

Test [2] concerns NOD mice. The test can be described thus: β cell mass in NOD mice after two weeks of treatment. In kind it is in vivo. As to conditions: 0.25 or 2.5 mg/kg intraperitoneal for 2 weeks. Put shortly: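 Female NOD mice, 6 weeks old, were given test compound or vehicle (5% DMSO, 2% Tween 80, 20% PEG400, saline) intraperitoneally for two weeks. Pancreata were fixed in 4% paraformaldehyde, paraffin-embedded, sectioned and stained for insulin. β cell mass was derived from insulin+ area relative to whole pancreas area. N=4–5 mice per group; mean ±SEM; ANOVA.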

For another test, the system named is PD-L1. The test is classed as cell-based, human. As to conditions: 10 μM concurrent with cytokines 18–24 h, GOLM1 siRNA, EndoC-βH1 cells. Put shortly:
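EndoC-βH1 cells (low-glucose DMEM, 2% BSA, nicotinamide, β-mercaptoethanol, matrigel-fibronectin coating) had 1 h pretreatment with DMSO or test compound (50 nM). They were then co-treated 18–24 h with 1000 IU/mL IFN-γ + 50 IU/mL IL-1β. For knockdown, Accell GOLM1 siRNA was used and protein was taken 72–96 h later. Proteasome blockade was 10 μM MG132 with cytokines 18–24 h, starting 72 h post-knockdown. Immunoblot; N=3 biological replicates; ANOVA.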

A further test concerns p-GCN2. The test can be described thus: Immunoblot for p-GCN2 in mouse embryonic fibroblasts. In kind it is cell-based. As to conditions: 6 h, MEFs. Put shortly:
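MEFs grown in DMEM with 10% FBS were exposed to test compound (1 μM or 100 nM) or DMSO for 6 h. Protein lysates were collected and immunoblotted.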

Where a SMILES comes first, the peptide text is derived from it. The star is where a group is joined. Cbz = O=C(OCc1ccccc1)*

We go through four compounds from publication PMC11185543 (bioRxiv, 2024).

For the compound `O=C(COc1ccc(Cl)cc1)NC1CCC(NC(=O)COc2ccc(Cl)cc2)CC1` (stereo not drawn) [ISRIB], the insulitis result in the test on NOD mice [1] is “significant reduction in insulitis”. Further, the “RNA sedimenting with polysomes (translation initiation blockade)” value in the test on human islets is recorded as “recovery of the RNA sedimenting with polysomes”. The β cell mass entry in the test on NOD mice [2] is reported as “no effect on β cell mass”.

In the case of `CC(C)C[C@@H](C=O)NC(=O)[C@H](CC(C)C)NC(=O)[C@H](CC(C)C)NC(=O)OCc1ccccc1` [MG132] (Cbz-Leu-Leu-Leu-aldehyde), the “attenuation of PD-L1 levels upon GOLM1 knockdown” value with PD-L1 is recorded as “partially reversed”.

`O=C(CC1NCCCC1O)Cn1cnc2cc(Br)c(Cl)cc2c1=O` (stereo not drawn) [halofuginone]: the “effect on p-GCN2” value in the test with p-GCN2 (100 nM) is recorded as “robustly induces p-GCN2”.

Take `C/C=C(/C)C(=O)O[C@H]1C(C)=C2[C@H]([C@@H]1OC(=O)CCCCCCC)[C@@](C)(OC(C)=O)C[C@H](OC(=O)CCC)[C@@]1(O)[C@H]2OC(=O)[C@@]1(C)O` [thapsigargin]: the “effect on p-GCN2” value in the test on p-GCN2 (1 μM) is listed as “suppresses it”.
